Measured values: ChEMBL document CHEMBL1125626, “Synthesis and structure-activity relationship of new cephalosporins with amino heterocycles at C-7. Dependence of the antibacterial spectrum and beta-lactamase stability on the pKa of the C-7 heterocycle” (1991)
In brackets after ≈: the same amount, converted by molar mass.

Legend:
Escherichia coli [1] = assay: Minimum inhibitory concentration against Escherichia coli DC2 (inoculum, 10e4 cfu per spot); format: functional
Outline: (§1)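 MIC in µg/mL, determined in Jewell and Permain growth medium with spot inoculation at 10^4 cfu per spot. P99 is described as a constitutive type I lactamase producer.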

Klebsiella aerogenes [2] = assay: Minimum inhibitory concentration against Klebsiella aerogenes X6 (inoculum, 10e4 cfu per spot); format: functional; outline: as §1
Serratia marcescens = assay: Minimum inhibitory concentration against Serratia marcescens A16 (inoculum, 10e5 cfu per spot); format: functional
Outline: (§2)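 MIC in µg/mL, determined in Jewell and Permain growth medium with spot inoculation at 10^5 cfu per spot.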

Enterobacter cloacae [3] = assay: Minimum inhibitory concentration against Enterobacter cloacae P99 (inoculum, 10e4 cfu per spot); format: functional; outline: as §1
Klebsiella aerogenes [4] = assay: Minimum inhibitory concentration against Klebsiella aerogenes X5L (inoculum, 10e4 cfu per spot); format: functional; outline: as §1
Streptococcus pyogenes = assay: Minimum inhibitory concentration against Streptococcus pyogenes (inoculum, 10e5 cfu per spot) A1; format: functional; outline: as §2
Escherichia coli [5] = assay: Minimum inhibitory concentration against Escherichia coli TEM X3 (inoculum, 10e4 cfu per spot)(TEM I type lactamase producer)
Staphylococcus aureus [6] = assay: Minimum inhibitory concentration against Staphylococcus aureus A4 (inoculum, 10e5 cfu per spot); format: functional; outline: as §2
Enterobacter cloacae [7] = assay: Minimum inhibitory concentration against Enterobacter cloacae A13 (inoculum, 10e5 cfu per spot); format: functional; outline: as §2
Proteus mirabilis = assay: Minimum inhibitory concentration against Proteus mirabilis A18 (inoculum, 10e5 cfu per spot); format: functional; outline: as §2
Escherichia coli [8] = assay: Minimum inhibitory concentration against Escherichia coli X4 (inoculum, 10e4 cfu per spot)
Staphylococcus aureus [9] = assay: Minimum inhibitory concentration against Staphylococcus aureus A6 (inoculum, 10e5 cfu per spot); format: functional; outline: as §2
Escherichia coli [10] = assay: Minimum inhibitory concentration against Escherichia coli DCO (inoculum, 10e4 cfu per spot); format: functional; outline: as §1
Escherichia coli [11] = assay: Minimum inhibitory concentration against Escherichia coli A8 (inoculum, 10e5 cfu per spot); format: functional; outline: as §2
Enterobacter cloacae [12] = assay: Minimum inhibitory concentration against Enterobacter cloacae P99 (inoculum, 10e4 cfu per spot)(type I lactamase producer); format: functional; outline: as §1
Pseudomonas aeruginosa = assay: Minimum inhibitory concentration against Pseudomonas aeruginosa A21 (inoculum, 10e5 cfu per spot); format: functional; outline: as §2
Proteus vulgaris = assay: Minimum inhibitory concentration against Proteus vulgaris Pv9 (inoculum, 10e5 cfu per spot)
Klebsiella pneumoniae = assay: Minimum inhibitory concentration against Klebsiella pneumoniae A24 (inoculum, 10e5 cfu per spot); format: functional; outline: as §2

Structure (SMILES)	MIC (Escherichia coli [1]) [µg/mL]	MIC (Klebsiella aerogenes [2]) [µg/mL]	MIC (Serratia marcescens) [µg/mL]	MIC (Enterobacter cloacae [3]) [µg/mL]	MIC (Klebsiella aerogenes [4]) [µg/mL]	MIC (Streptococcus pyogenes) [µg/mL]	MIC (Escherichia coli [5]) [µg/mL]	MIC (Staphylococcus aureus [6]) [µg/mL]	MIC (Enterobacter cloacae [7]) [µg/mL]	MIC (Proteus mirabilis) [µg/mL]	MIC (Escherichia coli [8]) [µg/mL]	MIC (Staphylococcus aureus [9]) [µg/mL]	MIC (Escherichia coli [10]) [µg/mL]	MIC (Escherichia coli [11]) [µg/mL]	MIC (Enterobacter cloacae [12]) [µg/mL]	MIC (Pseudomonas aeruginosa) [µg/mL]	MIC (Proteus vulgaris) [µg/mL]	MIC (Klebsiella pneumoniae) [µg/mL]
CC(=O)OCC1=C(C(=O)OC(c2ccccc2)c2ccccc2)N2C(=O)[C@@H](Nc3nc4c(C)cccc4[nH]3)C2SC1 (some centres undefined)	0.25 (≈ 0.44 µM)	16 (≈ 28.1 µM)	≥ 128	32 (≈ 56.3 µM)	≥ 128	8 (≈ 14.1 µM)	32 (≈ 56.3 µM)	8 (≈ 14.1 µM)	≥ 128	8 (≈ 14.1 µM)	8 (≈ 14.1 µM)	4 (≈ 7.03 µM)	8 (≈ 14.1 µM)	16 (≈ 28.1 µM)	≥ 128	≥ 128	≥ 128	8 (≈ 14.1 µM)
CC(=O)OCC1=C(C(=O)OC(C)(C)C)N2C(=O)[C@@H](Nc3nc4cc(N)ccc4[nH]3)C2SC1 (some centres undefined)	0.03 (≈ 0.0653 µM)	0.12 (≈ 0.261 µM)	256 (≈ 557 µM)	0.06 (≈ 0.131 µM)	8 (≈ 17.4 µM)	1 (≈ 2.18 µM)	1 (≈ 2.18 µM)	32 (≈ 69.6 µM)	256 (≈ 557 µM)	32 (≈ 69.6 µM)	0.06 (≈ 0.131 µM)	2 (≈ 4.35 µM)	0.06 (≈ 0.131 µM)	0.25 (≈ 0.544 µM)	32 (≈ 69.6 µM)	> 256	128 (≈ 279 µM)	0.5 (≈ 1.09 µM)
CC(=O)OCC1=C(C(=O)OC(c2ccccc2)c2ccccc2)N2C(=O)[C@@H](Nc3nc4cc(F)ccc4[nH]3)C2SC1 (some centres undefined)	0.12 (≈ 0.21 µM)	4 (≈ 6.99 µM)	256 (≈ 447 µM)	4 (≈ 6.99 µM)	256 (≈ 447 µM)	2 (≈ 3.49 µM)	4 (≈ 6.99 µM)	16 (≈ 27.9 µM)	> 256	16 (≈ 27.9 µM)	1 (≈ 1.75 µM)	2 (≈ 3.49 µM)	1 (≈ 1.75 µM)	4 (≈ 6.99 µM)	256 (≈ 447 µM)	> 256	> 256	64 (≈ 112 µM)
CC1=C(C(=O)OC(c2ccccc2)c2ccccc2)N2C(=O)[C@@H](NC3=NC(c4ccc(O)c(O)c4)CN3)C2SC1 (some centres undefined)	2 (≈ 3.59 µM)	4 (≈ 7.19 µM)	> 256	2 (≈ 3.59 µM)	8 (≈ 14.4 µM)	> 256	2 (≈ 3.59 µM)	> 256	> 256	> 256	2 (≈ 3.59 µM)	> 256	4 (≈ 7.19 µM)	4 (≈ 7.19 µM)	4 (≈ 7.19 µM)	> 256	> 256	> 256
CC(=O)Nc1ccc2[nH]c(N[C@@H]3C(=O)N4C(C(=O)OC(C)(C)C)=C(COC(C)=O)CSC34)nc2c1 (some centres undefined)	0.12 (≈ 0.239 µM)	2 (≈ 3.99 µM)	> 256	2 (≈ 3.99 µM)	> 256	4 (≈ 7.98 µM)	16 (≈ 31.9 µM)	256 (≈ 510 µM)	> 256	8 (≈ 16 µM)	1 (≈ 1.99 µM)	8 (≈ 16 µM)	1 (≈ 1.99 µM)	1 (≈ 1.99 µM)	> 256	> 256	128 (≈ 255 µM)	32 (≈ 63.8 µM)
Cn1nnnc1SCC1=C(C(=O)OC(c2ccccc2)c2ccccc2)N2C(=O)[C@@H](Nc3nc4cc(O)ccc4[nH]3)C2SC1 (some centres undefined)	< 0.03	0.25 (≈ 0.399 µM)	64 (≈ 102 µM)	0.25 (≈ 0.399 µM)	64 (≈ 102 µM)	0.5 (≈ 0.798 µM)	1 (≈ 1.6 µM)	16 (≈ 25.5 µM)	> 256	0.5 (≈ 0.798 µM)	0.12 (≈ 0.191 µM)	2 (≈ 3.19 µM)	0.12 (≈ 0.191 µM)	0.25 (≈ 0.399 µM)	32 (≈ 51.1 µM)	> 256	16 (≈ 25.5 µM)	4 (≈ 6.38 µM)
Cc1nnc(SCC2=C(C(=O)OC(C)(C)C)N3C(=O)[C@@H](NC4=NCCN4)C3SC2)s1 (some centres undefined)	1 (≈ 2.13 µM)	8 (≈ 17.1 µM)	64 (≈ 137 µM)	8 (≈ 17.1 µM)	16 (≈ 34.1 µM)	16 (≈ 34.1 µM)	8 (≈ 17.1 µM)	> 256	64 (≈ 137 µM)	> 256	4 (≈ 8.54 µM)	> 256	8 (≈ 17.1 µM)	4 (≈ 8.54 µM)	16 (≈ 34.1 µM)	> 256	64 (≈ 137 µM)	4 (≈ 8.54 µM)
CC(=O)OCC1=C(C(=O)OC(c2ccccc2)c2ccccc2)N2C(=O)[C@@H](NC3=NCCN3)C2SC1 (some centres undefined)	2 (≈ 3.95 µM)	64 (≈ 126 µM)	256 (≈ 505 µM)	32 (≈ 63.2 µM)	64 (≈ 126 µM)	32 (≈ 63.2 µM)	32 (≈ 63.2 µM)	> 256	64 (≈ 126 µM)	256 (≈ 505 µM)	32 (≈ 63.2 µM)	> 256	32 (≈ 63.2 µM)	32 (≈ 63.2 µM)	64 (≈ 126 µM)	> 256	> 256	64 (≈ 126 µM)
